Results as given in PubChem BioAssay AID651583 (The Scripps Research Institute Molecular Screening Center, 2012).
Calls of active or inactive are those of the source.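 Rule for the calls: active = Toxic to Huh-7.5 liver cells, with CC50, the dose killing half the cells, at most 24 µM; inactive = CC50 above 24 µM.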

System: Huh-7.5 viability, XTT absorbance
Assay: Huh-7.5 cell cytotoxicity, late-stage follow-up, cytotoxicity control for HCV core dimerization inhibitor project, XTT absorbance, powder samples (AID 651583)
How it was run: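 Timing: overnight cell plating, 72 h compound exposure at 37 °C / Assay system: Huh-7.5 cell line, viability by mitochondrial dehydrogenase activity / Technique: XTT-PMS absorbance, 450/650 nm / Benchmarks: DMSO control, cell-free compound blanks / Replication: triplicate wells per concentration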

Structure (SMILES)	CC50
Cc1ccc(Cc2c(C)nc3nc(SCC(=O)NCCN4CCCN(S(=O)(=O)c5ccc(C)cc5)CC4)nn3c2C)cc1	13.8 µM
Cc1ccc(Cc2c(C)nc3nc(SCC(=O)NCCN4CCN(Cc5ccc(F)cc5)CC4)nn3c2C)cc1	180 µM (inactive)
Cc1ccc(Cc2c(C)nc3nc(SCC(=O)NCCN4CCCN(S(C)(=O)=O)CC4)nn3c2C)cc1	193 µM (inactive)
Cc1ccc(Cc2c(C)nc3nc(SCC(=O)NCCN4CCCCCC4)nn3c2C)cc1	42.6 µM (inactive)
Cc1ccc(Cc2c(C)nc3nc(SCC(=O)NCCN4CCN(S(=O)(=O)c5ccccc5)CC4)nn3c2C)cc1	37.6 µM (inactive)
Cc1ccc(Cc2c(C)nc3nc(SCC(=O)NCCN4CCCN(S(=O)(=O)c5ccccc5)CC4)nn3c2C)cc1	9.51 µM
Cc1ccc(Cc2c(C)nc3nc(SCC(=O)NCCN4CCN(CCc5ccccc5)CC4)nn3c2C)cc1	> 36 µM (inactive)
Cc1ccc(Cc2c(C)nc3nc(SCC(=O)NCCN4CCNCC4)nn3c2C)cc1	33.8 µM (inactive)
Cc1ccc(Cc2c(CCc3ccccc3)nc3nc(SC(Cc4ccccc4)C(=O)NCCN4CCOCC4)nn3c2C)cc1 (stereo unspecified)	22.1 µM
Cc1ccc(Cc2c(C)nc3nc(SCC(=O)NCCN4CCOCC4)nn3c2C)cc1	> 12 µM (inactive)
Cc1ccc(Cc2c(C)nc3nc(SCC(=O)NCCN4CCN(Cc5ccc(Cl)cc5)CC4)nn3c2C)cc1	> 4 µM (inactive)
